According to ChEMBL document CHEMBL4138041, “Synthesis and biological activity evaluation of novel peroxo-bridged derivatives as potential anti-hepatitis B virus agents” (Medchemcomm, 2017):
Converted amounts (≈) assume the structure as drawn.

Legend:
[1] = tested on: Hepatitis B virus; experiment: Antiviral activity against Hepatitis B virus infected in human HepG2.2.15 cells assessed as inhibition of HBsAg secretion at 3.13 ug/ml after 4 days by ELISA relative to control; assay type: functional; details: HepG2.2.15, 96 h
Summary of the method: (§1)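 HepG2.2.15 cells in DMEM with nonessential amino acids, sodium pyruvate and 10% heat-inactivated FBS, 37 °C, 5% CO2, seeded at 1.0×10^5 cells/mL. Treated at 3.13 µg/mL for 4 or 8 days. Cleared supernatant stored at -20 °C, then HBsAg/HBeAg measured by ELISA, OD 450 nm. % inhibition = (1 − sample OD/untreated control OD)×100.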

[2] = tested on: Hepatitis B virus; experiment: Antiviral activity against Hepatitis B virus infected in human HepG2.2.15 cells assessed as inhibition of HBeAg secretion at 3.13 ug/ml after 4 days by ELISA relative to control; assay type: functional; details: HepG2.2.15, 96 h; summary of the method: as §1
[3] = tested on: Hepatitis B virus; experiment: Antiviral activity against Hepatitis B virus infected in human HepG2.2.15 cells assessed as inhibition of HBsAg secretion at 3.13 ug/ml after 8 days by ELISA relative to control; assay type: functional; details: HepG2.2.15, 192 h; summary of the method: as §1
[4] = tested on: Hepatitis B virus; experiment: Antiviral activity against Hepatitis B virus infected in human HepG2.2.15 cells assessed as inhibition of HBeAg secretion at 3.13 ug/ml after 8 days by ELISA relative to control; assay type: functional; details: HepG2.2.15, 192 h; summary of the method: as §1
[5] = tested on: HepG2 2.2.15; experiment: (§2) Cytotoxicity against human HepG2.2.15 cells after 4 days by MTS assay; assay type: cell-based; details: hepg2 2.2.15, 96 h
Summary of the method: (§3)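 HepG2.2.15 cells seeded at 1.0×10^5 cells/mL, grown 24 h at 37 °C in 5% CO2, then exposed to various concentrations (ethanol-dissolved) for 4 days. Medium removed and MTS added for 3 h at 37 °C. Absorbance read at 490 nm. % inhibition = (1 − sample OD/untreated control OD)×100.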

[6] = as §2; assay type: cell-based, HepG2 2.2.15; details: HepG2.2.15 cells, read-out: TC50; summary of the method: as §3
[7] = tested on: Hepatitis B virus; experiment: Antiviral activity against Hepatitis B virus infected in human HepG2.2.15 cells assessed as inhibition of HBsAg secretion after 4 days by ELISA; assay type: functional, organism-based; details: HepG2.2.15, 96 h
Summary of the method: (§4)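 HepG2.2.15 cells kept as monolayers in DMEM with nonessential amino acids, sodium pyruvate and 10% heat-inactivated FBS, 37 °C, 5% CO2. Seeded at 1.0×10^5 cells/mL in 96-well plates and exposed to a range of concentrations (ethanol-dissolved) for 4 or 8 days. Supernatant HBsAg/HBeAg measured by ELISA at 450 nm. % inhibition = (1 − sample OD/untreated control OD)×100.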

[8] = tested on: Hepatitis B virus; experiment: Antiviral activity against Hepatitis B virus infected in human HepG2.2.15 cells assessed as inhibition of HBeAg secretion after 4 days by ELISA; assay type: functional, organism-based; details: HepG2.2.15, 96 h; summary of the method: as §4
[9] = tested on: Hepatitis B virus; experiment: Antiviral activity against Hepatitis B virus infected in human HepG2.2.15 cells assessed as inhibition of HBsAg secretion after 8 days by ELISA; assay type: functional, organism-based; details: HepG2.2.15, 192 h; summary of the method: as §4
[10] = tested on: Hepatitis B virus; experiment: Antiviral activity against Hepatitis B virus infected in human HepG2.2.15 cells assessed as inhibition of HBeAg secretion after 8 days by ELISA; assay type: functional, organism-based; details: HepG2.2.15, 192 h; summary of the method: as §4
[11] = Therapeutic index, ratio of TC50 for human HepG2.2.15 cells to IC50 for Hepatitis B virus infected in human HepG2.2.15 cells assessed as inhibition of HBsAg secretion after 4 days; assay type: toxicity, cell-based; details: read-out: TI
[12] = Therapeutic index, ratio of TC50 for human HepG2.2.15 cells to IC50 for Hepatitis B virus infected in human HepG2.2.15 cells assessed as inhibition of HBeAg secretion after 4 days; assay type: toxicity, cell-based; details: read-out: TI
[13] = Therapeutic index, ratio of TC50 for human HepG2.2.15 cells to IC50 for Hepatitis B virus infected in human HepG2.2.15 cells assessed as inhibition of HBsAg secretion after 8 days; assay type: toxicity, cell-based; details: read-out: TI
[14] = Therapeutic index, ratio of TC50 for human HepG2.2.15 cells to IC50 for Hepatitis B virus infected in human HepG2.2.15 cells assessed as inhibition of HBeAg secretion after 8 days; assay type: toxicity, cell-based; details: read-out: TI
[15] = Acute toxicity in ICR mouse assessed as mortality rate at 1000 mg/kg, ip measured up to 14 days relative to control; assay type: organism-based; details: in vivo
Summary of the method: (§5)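 Kunming mice of both sexes, 18-22 g, six groups of six matched for weight and size, single intraperitoneal injection at 56, 178, 350, 422, 750 or 1000 mg/kg. General behaviour observed at 1, 4 and 24 h, then followed up to 14 days for behaviour, toxic effects and mortality. LD50 with 95% confidence interval derived from the dose groups.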

[16] = Acute toxicity in ICR mouse assessed as mortality rate at 750 mg/kg, ip measured up to 14 days relative to control; assay type: organism-based; details: in vivo; summary of the method: as §5
[17] = Acute toxicity in ICR mouse assessed as mortality rate at 422 mg/kg, ip measured up to 14 days relative to control; assay type: organism-based; details: in vivo; summary of the method: as §5
[18] = Acute toxicity in ICR mouse assessed as mortality rate at 178 mg/kg, ip measured up to 14 days relative to control; assay type: organism-based; details: in vivo; summary of the method: as §5

## Nc1ccn([C@H]2CS[C@@H](CO)O2)c(=O)n1
[1]
  inhibition at 3.13 µg/mL: 5.68%
[2]
  inhibition at 3.13 µg/mL: 4.94%
[3]
  inhibition at 3.13 µg/mL: -0.44%
[4]
  inhibition at 3.13 µg/mL: -9.22%

## CCC(CC[C@@H](C)[C@H]1CC[C@@H]2[C@]1(C)CC[C@H]1[C@]23C=C[C@@]2(C[C@@H](OC(C)=O)CC[C@]12C)OO3)C(C)C (some centres not stated)
[5]
  Activity: Dose-dependent effect
[1]
  inhibition at 3.13 µg/mL: 26.7%
[2]
  inhibition at 3.13 µg/mL: 25.6%
[3]
  inhibition at 3.13 µg/mL: 28.8%
[4]
  inhibition at 3.13 µg/mL: 25.8%

## CCC(CC[C@@H](C)[C@H]1CC[C@@H]2[C@]1(C)CC[C@H]1[C@]23C=C[C@@]2(CC(=O)CC[C@]12C)OO3)C(C)C (some centres not stated)
[5]
  Activity: Dose-dependent effect
[1]
  inhibition at 3.13 µg/mL: 1.91%
[2]
  inhibition at 3.13 µg/mL: 3.28%
[3]
  inhibition at 3.13 µg/mL: 5.7%
[4]
  inhibition at 3.13 µg/mL: 2.36%

## CC(C)CCC[C@@H](C)[C@H]1CC[C@@H]2[C@]1(C)CC[C@H]1[C@]23C=C[C@@]2(CC(=O)CC[C@]12C)OO3
[6]
  CC50 at 96 h: 10.2 µg/mL (≈ 24.7 µM)
[5]
  Activity: Dose-dependent effect
[1]
  inhibition at 3.13 µg/mL: 72.3%
[2]
  inhibition at 3.13 µg/mL: 54.1%
[3]
  inhibition at 3.13 µg/mL: 77.5%
[4]
  inhibition at 3.13 µg/mL: 58.7%
[7]
  IC50: 1.78 µg/mL (≈ 4.29 µM)
[8]
  IC50: 1.86 µg/mL (≈ 4.49 µM)
[9]
  IC50: 2.59 µg/mL (≈ 6.25 µM)
[10]
  IC50: 2.95 µg/mL (≈ 7.11 µM)
[11]
  selectivity ratio at 96 h: 5.79
[12]
  selectivity ratio at 96 h: 5.51
[13]
  selectivity ratio at 192 h: 3.4
[14]
  selectivity ratio at 192 h: 3.47
[15]
  mortality at 336 h: 100%
[16]
  mortality at 336 h: 100%
[17]
  mortality at 336 h: 67%
[18]
  mortality at 336 h: 0%

## CCC(CC[C@@H](C)[C@H]1CC[C@@H]2[C@]1(C)CC[C@H]1[C@]23C=C[C@@]2(C[C@@H](O)CC[C@]12C)OO3)C(C)C (some centres not stated)
[5]
  Activity: Dose-dependent effect
[1]
  inhibition at 3.13 µg/mL: 19%
[2]
  inhibition at 3.13 µg/mL: 2.88%
[3]
  inhibition at 3.13 µg/mL: 20%
[4]
  inhibition at 3.13 µg/mL: 10.3%

## CC(=O)O[C@H]1CC[C@]2(C)[C@H]3CC[C@]4(C)[C@@H]([C@H](C)CCCC(C)C)CC[C@H]4[C@@]34C=C[C@@]2(C1)OO4
[5]
  Activity: Dose-dependent effect
[1]
  inhibition at 3.13 µg/mL: 13%
[2]
  inhibition at 3.13 µg/mL: 3.51%
[3]
  inhibition at 3.13 µg/mL: 13.8%
[4]
  inhibition at 3.13 µg/mL: 7.56%

## CC(C)CCC[C@@H](C)[C@H]1CC[C@@H]2[C@]1(C)CC[C@H]1[C@]23C=C[C@@]2(C[C@@H](O)CC[C@]12C)OO3
[5]
  Activity: Dose-dependent effect
[1]
  inhibition at 3.13 µg/mL: 1.2%
[2]
  inhibition at 3.13 µg/mL: 1.35%
[3]
  inhibition at 3.13 µg/mL: 1.56%
[4]
  inhibition at 3.13 µg/mL: 2.55%
